High-throughput results (PubChem BioAssay)
HePTP inh: inhibitors of human HePTP phosphatase, primary screen, biochemical, absorbance, leukemia target | recombinant HePTP phosphatase activity, OD absorbance | inhibition, % at 20 µM | hit rate 0.64% among 110,000 | AID 521, 2006; in the data active = inhibition above about 50%;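 also: plate controls were vehicle for no effect and reference inhibitor for full effect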
Target sequence (P35236 whole entry, looked up): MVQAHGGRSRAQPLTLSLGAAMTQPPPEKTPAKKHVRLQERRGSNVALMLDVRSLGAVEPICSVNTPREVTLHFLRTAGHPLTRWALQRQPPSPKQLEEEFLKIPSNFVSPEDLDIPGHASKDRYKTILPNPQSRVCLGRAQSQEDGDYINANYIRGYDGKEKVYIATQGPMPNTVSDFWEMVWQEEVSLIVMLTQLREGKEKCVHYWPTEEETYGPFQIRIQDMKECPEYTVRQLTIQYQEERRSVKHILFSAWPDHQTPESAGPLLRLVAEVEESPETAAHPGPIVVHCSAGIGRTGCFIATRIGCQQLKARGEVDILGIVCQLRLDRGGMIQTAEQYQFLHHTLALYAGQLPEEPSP
E coli WT exp: growth inhibitors of wild-type E. coli, primary screen, strain BW25113, expanded library, OD600. growth inhibition, % at 100 µM. AID 710, 2007. OD600 absorbance. hit rate 0.15% among 98,000;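 active = growth inhibition above about 50% at one test dose, limit read from the data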;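 also: growth measured after 20 h incubation at 37 °C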
tolC growth inh: growth inhibitors of E. coli tolC mutant, primary screen, strain BW25113 ΔtolC::kan, 384-well; OD615; growth inhibition, % at 10 µM (by protocol); hit rate 2.2% among 65,000; AID 573, 2007;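 active = growth inhibition at or above a cutoff equal to the mean over every tested compound plus 3 SD, cut at about 60% in these data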;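 also: growth measured after 20 h incubation at 37 °C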
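Test system – E. coli BW25113 ΔtolC::kan, tolC deletion mutant strain · Detection – OD at 615 nm · Buffer or medium – LB with kanamycin 50 µg/mL · Times – 20 h compound exposure of bacteria at 37 °C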
AP ELISA ortho: alternative complement pathway inhibitors, primary screen, biochemical, ELISA, human serum, orthogonally pooled compounds. LPS-coated ELISA, C3 deposition; tested in compound mixtures. inhibition, % at 5 µM. hit rate 0.08% among 62,000. AID 1235, 2008;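 active = inhibition above 30% in each of the two pooled mixtures holding the compound, so the lower value exceeds 30%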;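 also: 0% = serum in Mg-EGTA without compound and 100% = EDTA serum blank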
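Test system: human serum alternative complement pathway, C3 deposition on LPS-coated wells; also added: Plate-bound LPS; doses: 5 µM per compound in ten-compound mixtures; schedule: 1 h at 37 °C; detection: Anti-C3 ELISA, OD 450 nm; evaluation: percent inhibition of C3 deposition onto LPS; repeats: two pool placements per compound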
PLAP activator: PLAP enzyme activators, biochemical, luminescence, HTS; Alkaline phosphatase, placental type (Homo sapiens), P05187; purified PLAP enzyme, luminescent substrate read-out; hits give high values; activation fold at 20 µM; hit rate 1.2% among 96,000; AID 696, 2007; in the data active = activation fold above about 2
An asterisk follows results filed as active; · = no result shown. A selection: hits, their analogues and other compounds. The true share with any hit is near 2.3%.

SMILES | HePTP inh | E coli WT exp | tolC growth inh | AP ELISA ortho | PLAP activator
Cc1cc(C)c(S(=O)(=O)N(CC(=O)NCc2cccnc2)C2CCCCC2)c(C)c1 | 9.5 | 8.0 | 27.2 | 11.9 | 2.3*
CCn1ccnc1C(O)c1cc(OC)ccc1OC (centres undefined) | -6.3 | · | · | · | ·
COC(=O)c1ccc(NC(=O)C(C)Oc2ccc(Cl)cc2C)cc1 (centres undefined) | 5.7 | · | · | · | ·
Cc1cccc(-n2ncc3c(N(C)Cc4ccccc4)ncnc32)c1 | 0.5 | · | 92.6* | 23.9 | ·
O=C(COc1ccccc1[N+](=O)[O-])Nc1ccc2oc(-c3cccc(F)c3)nc2c1 | 8.4 | · | · | · | ·
Cc1c(/C=C/c2nc3ccccc3c(=O)n2-c2ccc([N+](=O)[O-])cc2)c2ccccc2n1C | 80.6* | · | · | · | ·
CC(=O)Nc1ccc(Nc2nc(-c3ccc(Br)cc3)cs2)cc1 | 8.0 | · | · | · | ·
CC(=O)C1=C(O)CCC1=NCCc1ccccc1 | · | -5.0 | · | · | 0.8
Cc1cccc(NC(=O)c2ccccc2O)c1C | 15.2 | 20.0 | 52.9 | 18.6 | 0.9
Cc1[nH][nH]c(=O)c1C(c1ccc(-c2ccc(Cl)c(Cl)c2)o1)c1c(C)[nH][nH]c1=O | · | 11.0 | · | · | 2.9*
O=C(CCCN1C(=O)c2ccccc2C1=O)Nc1ccccc1C(=O)N1CCCCC1 | 77.5* | · | · | · | ·
CC1(C)Cc2c(sc3c2c(=N)n(Cc2ccco2)c(=O)n3Cc2ccc(Cl)cc2)CO1 | 14.4 | -20.0 | 63.9* | 6.4 | 1.7
O=C(Nc1cc2c(s1)CCCC2)c1ccccc1 | 2.3 | · | · | · | ·
CC(=O)Nc1ccc(Nc2c3c(c(C#N)c4nc5ccccc5n24)CCC3)cc1 | 3.0 | · | · | · | ·
O=C(Nc1sc2c(c1C(=O)O)CCC2)c1cccs1 | 6.8 | -3.0 | 76.1* | 6.2 | 1.2
O=C(COc1ccc(Cl)cc1Cl)Oc1ccccc1 | -13.1 | · | · | · | ·
O=[N+]([O-])c1ccc(N2CCOCC2)c(-c2nn[nH]n2)c1 | -5.7 | · | · | · | ·
COc1ccc(OC)c(S(=O)(=O)N2CCC(C(=O)Nc3cc(C)ccc3C)CC2)c1 | · | -2.0 | · | · | 1.3
Cc1cccc(C)c1NC(=O)C(c1cccs1)N(Cc1ccco1)C(=O)Cn1nnc2ccccc21 (centres undefined) | -1.9 | -12.0 | 64.3* | 0.2 | 0.8
COc1cccc(-c2nnc(NC(=O)c3cccc(F)c3)o2)c1 | -2.3 | · | 100.0* | 15.8 | ·
O=C(Nc1ncccc1O)c1cccc(S(=O)(=O)N2CCc3ccccc32)c1 | 6.6 | -4.0 | 15.7 | 19.2 | 2.5*
CCCCCn1c(CN2CCN(c3cccc(Cl)c3)CC2)nc2c1c(=O)n(C)c(=O)n2C | -12.7 | · | 62.4* | 2.7 | 1.4
COc1cc(NS(=O)(=O)c2ccc(Br)cc2)c(OC)cc1NC(=O)c1ccco1 | 11.5 | -6.0 | 76.4* | 1.1 | 1.3
CCCCn1nc(NC(=O)c2cccs2)c2cc3ccccc3nc21 | 0.1 | -12.0 | 91.4* | 3.3 | 1
CC(=O)Nc1cc(-c2ccc(Cl)cc2)nn1Cc1ccc(Cl)cc1 | 9.1 | · | · | · | ·
SMILES | HePTP inh | E coli WT exp | tolC growth inh | AP ELISA ortho | PLAP activator
O=C(c1cc(-c2ccccc2Cl)nc2ccccc12)N1CCN(c2ccc(F)cc2)CC1 | -19.5 | · | · | · | ·
O=C(Nc1ccc(F)c(Cl)c1)c1ccncc1 | -17.5 | · | · | · | ·
Cc1cccc(NC(=S)NNC(=O)c2ccco2)c1 | · | 10.0 | · | · | 2.1*
CCCCc1nc(SCC(=O)Nc2ncccn2)n[nH]1 | · | -6.0 | · | · | 1.1
O=C(COc1ccccc1Cl)NNC(=O)C1CCCO1 (centres undefined) | · | 10.0 | · | · | 2*
Cc1ccc(NC(=O)NC2CCCC2)cc1 | 0.5 | · | · | · | ·
COc1ccc(NC(=O)NCCOc2cc(C)ccc2C(C)C)cc1OC | 0.6 | · | · | · | ·
O=C(Nc1ccccc1Cl)C1CCN(Cc2cnn(-c3ccccc3)c2-n2cccc2)CC1 | · | -7.0 | · | · | 2*
c1coc(-c2nnc3sc(Cc4cccs4)nn23)c1 | 16.2 | 9.0 | 8.9 | · | 0.9
COc1ccc(N/C(C)=C/C2=[N+](c3ccccc3)C(C)(O)CS2)cc1 (centres undefined) | 2.8 | · | · | · | ·
CCC(C)C(NC(=O)c1ccccc1NC(=O)c1ccc(OC)cc1)C(=O)NCc1ccco1 (centres undefined) | 0.1 | 6.0 | 11.5 | 13.2 | 2.1*
CCCCOC(=O)c1ccc(NS(=O)(=O)c2cc(-c3nnnn3CC)ccc2OC)cc1 | -11.2 | 4.0 | 32.8 | 8.2 | 2.2*
Fc1ccc(CSc2nsc(SCc3ccc(F)cc3)n2)cc1 | · | 7.0 | · | · | 0.5
CCOc1cc(C(=O)Nc2ccc(Cl)cc2Cl)cc(OCC)c1OCC | 0.3 | · | · | · | ·
Cc1nc2ccc(S(=O)(=O)c3ccc4nc(C)[nH]c4c3)cc2[nH]1 | · | 8.0 | · | · | 1.3
CCN(Cc1ccccc1)S(=O)(=O)c1ccc(C(=O)Nc2nnc(-c3ccccc3OC)o2)cc1 | 11.6 | -3.0 | 97.8* | 3.1 | 1.7
CCN(c1cccc(C(F)(F)F)c1)S(=O)(=O)c1ccc2c(c1)CCN2C(=O)C1CC1 | -3.9 | 2.0 | 69.3* | -7.6 | 1.2
C=CCn1c(C)cc(C(=O)CSc2nc3ccccc3o2)c1C | 6.4 | -5.0 | 39.8 | 14.6 | 1.1
Cc1ccc(NC(=O)CCC(=O)NNC(=O)Cc2ccccc2)cc1C | · | -8.0 | · | · | 1.5
CC1CCCCN1c1nc(-c2ccncc2)nc2ccccc12 (centres undefined) | 1.9 | 5.0 | 100.0* | 7.8 | 1
S=c1[nH]c2ccccc2n1CCOc1ccc(Cl)cc1 | -12.9 | · | · | · | ·
Cc1cccc(OCC(=O)NNC(=O)CSc2ncc(C#N)c(N)n2)c1 | · | 17.0 | · | · | 2*
O=C(NNC(=O)C1CCCO1)c1ccc(Cl)cc1 (centres undefined) | -1.8 | -2.0 | · | · | 2.2*
COc1cccc(NC(=O)[C@@H]2CCCN2C(=O)C2CCN(S(=O)(=O)c3ccc(C)cc3)CC2)c1 | -5.9 | 0.0 | 0.2 | 6.6 | 2*
COC(=O)/C=C(\C)NCCN/C(C)=C/C(=O)OC | 104.7* | · | · | · | ·
SMILES | HePTP inh | E coli WT exp | tolC growth inh | AP ELISA ortho | PLAP activator
COc1ccccc1-n1c(C=C2C(=O)N(Cc3ccccc3)c3ccccc32)nc2ccccc2c1=O | 3.6 | · | · | · | ·
COc1ccc(-c2noc(CN3CCC(Cc4ccccc4)CC3)n2)cc1 | -5.8 | · | 67.4* | -10.4 | 1.3
COc1ccccc1N1CCN(Cc2nc(N)nc(Nc3ccc(C)c(Cl)c3)n2)CC1 | 10.4 | 3.0 | 69.0* | 20.5 | 1.5
CCc1ccc(C(=O)CSc2ncn[nH]2)cc1 | 2.6 | 1.0 | -6.2 | 7.9 | 2.4*
CCn1cc(C(=O)NCc2ccccc2)c(=O)c2cc(F)c(N3CCN(C(=O)c4ccco4)CC3)cc21 | · | 45.0 | · | · | 1.6
O=C(/C=C/c1cccc(C(F)(F)F)c1)Nc1cccc(Cl)c1 | 7.6 | · | · | · | ·
CCc1ccc(NC(=O)CCCOc2ccccc2)cc1 | 9.4 | · | · | · | ·
Cc1nc2ccc(C(C(F)(F)F)(C(F)(F)F)C(F)(F)F)cc2[nH]1 | 8.3 | 3.0 | 99.5* | 13.3 | 1.3
Cc1cc(C)n2c(SC/C(O)=C(\C#N)c3nc4ccccc4[nH]3)nnc2n1 | 19.9 | -4.0 | -12.9 | 3.8 | 2*
